In ChEMBL document CHEMBL2169822, “Discovery and optimization of 1,3,4-trisubstituted-pyrazolone derivatives as novel, potent, and nonsteroidal farnesoid X receptor (FXR) selective antagonists” (J Med Chem, 2012) one finds Ratio IC50, inhibition and Activity data, which are given here for one compound.

The source made the active and inactive calls. The rule behind the calls is not given here.

The species entered for assay [1] is Homo sapiens. As to the kind of experiment: Ratio of Z-guggulsterone IC50 to compound IC50 for GST-tagged human recombinant FXRalphaLBD.
Assay [2] has as its target T1, Oxysterols receptor LXR-alpha (Homo sapiens) (UniProt Q13133).
T1 sequence (whole entry): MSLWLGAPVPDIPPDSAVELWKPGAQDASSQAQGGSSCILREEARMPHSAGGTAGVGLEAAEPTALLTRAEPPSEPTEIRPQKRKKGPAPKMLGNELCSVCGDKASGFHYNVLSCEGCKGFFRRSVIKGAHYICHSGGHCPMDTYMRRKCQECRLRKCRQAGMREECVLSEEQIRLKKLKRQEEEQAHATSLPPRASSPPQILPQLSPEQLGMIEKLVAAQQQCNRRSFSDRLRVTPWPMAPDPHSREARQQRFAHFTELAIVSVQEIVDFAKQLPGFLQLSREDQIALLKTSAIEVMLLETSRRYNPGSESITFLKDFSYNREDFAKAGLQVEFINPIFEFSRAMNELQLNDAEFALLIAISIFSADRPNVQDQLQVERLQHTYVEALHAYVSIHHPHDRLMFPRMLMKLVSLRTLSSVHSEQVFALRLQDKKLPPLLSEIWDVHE
As to the kind of experiment: Antagonist activity at recombinant LXRalpha LBD expressed in HEK293T cells co-expressing GAL4 DBD assessed as inhibition of TO901317-induced transactivation at 20 uM by luciferase reporter gene assay. The following applies: HEK-293T. It is filed as functional, cell-based. A digest of the protocol: (§1)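 One-hybrid assay in HEK293T cells cotransfected with a Gal4 DBD–NR-LBD fusion (RXRα, LXRα, GR, PR, PPARδ or PPARγ) plus UAS-TK-Luc reporter. Compound was 20 μM, given alone or with agonist: 9cRA 0.1 μM (RXRα), TO901317 0.5 μM (LXRα), dexamethasone 50 nM (GR), progesterone 100 nM (PR), GW1516 10 μM (PPARδ), rosiglitazone 10 μM (PPARγ). Luciferase read-out; three independent experiments.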

For assay [3], the system named is Mus musculus. Kind of assay: Reduction of serum triglyceride level in cholesterol-fed C57BL/6 mouse administered orally after 10 days. It is filed as functional, organism-based. A digest of the protocol: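 Male C57BL/6 mice, 8–12 weeks old, were randomized into five groups of nine. Control mice had ground chow; the other groups had chow with 2% cholesterol. Compound (50 or 100 mg/kg) or reference (100 mg/kg) was suspended in 0.5% CMC-Na and given by oral gavage; control and vehicle mice got 0.5% CMC-Na. Serum and hepatic triglyceride and total cholesterol were measured.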

Assay [4] deals with T2, Bile acid receptor (Homo sapiens) (UniProt Q96RI1).
T2 sequence (whole entry): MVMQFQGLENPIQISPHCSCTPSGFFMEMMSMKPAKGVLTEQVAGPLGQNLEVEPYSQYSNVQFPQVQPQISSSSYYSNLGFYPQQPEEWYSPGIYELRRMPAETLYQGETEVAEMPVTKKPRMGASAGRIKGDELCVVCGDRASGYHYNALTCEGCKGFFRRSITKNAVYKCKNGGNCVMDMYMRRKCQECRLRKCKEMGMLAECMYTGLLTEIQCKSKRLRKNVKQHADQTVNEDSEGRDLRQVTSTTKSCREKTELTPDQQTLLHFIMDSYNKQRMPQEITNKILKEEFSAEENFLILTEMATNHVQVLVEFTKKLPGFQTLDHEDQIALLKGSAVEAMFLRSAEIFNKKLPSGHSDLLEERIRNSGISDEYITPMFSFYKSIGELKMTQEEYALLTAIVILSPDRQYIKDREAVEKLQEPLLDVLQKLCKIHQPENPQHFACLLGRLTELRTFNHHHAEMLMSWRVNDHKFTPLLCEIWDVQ
As to the kind of experiment: Antagonist activity at human FXR in human HepG2 cells assessed as reduction in cholesterol level after 24 hrs. It is filed as functional, cell-based. Summed up: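 HepG2 cells were serum-starved overnight in FBS-free DMEM, then given DMSO or compound for 24 h in serum-free DMEM. Cells were lysed in RIPA buffer, sonicated on ice and centrifuged at 12000 rpm, 4 °C. Triglyceride and total cholesterol in the cleared lysate were measured by kits, with total protein by BCA. At least three experiments.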

Assay [5] has as its target T3, Peroxisome proliferator-activated receptor gamma (Homo sapiens) (UniProt P37231).
T3 sequence (whole entry): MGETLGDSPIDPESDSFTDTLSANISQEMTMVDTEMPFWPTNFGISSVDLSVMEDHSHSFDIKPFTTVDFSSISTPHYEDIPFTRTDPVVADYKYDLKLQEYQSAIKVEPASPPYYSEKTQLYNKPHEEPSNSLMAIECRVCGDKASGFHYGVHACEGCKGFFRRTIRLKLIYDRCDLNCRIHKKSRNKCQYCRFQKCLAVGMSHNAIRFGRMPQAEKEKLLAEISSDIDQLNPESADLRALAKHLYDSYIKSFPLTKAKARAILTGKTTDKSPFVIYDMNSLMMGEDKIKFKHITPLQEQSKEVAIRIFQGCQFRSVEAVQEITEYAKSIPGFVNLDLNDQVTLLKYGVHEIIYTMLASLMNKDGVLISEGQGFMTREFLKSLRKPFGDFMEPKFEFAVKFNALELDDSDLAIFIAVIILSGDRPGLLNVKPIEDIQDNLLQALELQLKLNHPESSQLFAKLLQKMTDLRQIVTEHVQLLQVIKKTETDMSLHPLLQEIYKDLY
As to the kind of experiment: Agonist activity at recombinant PPARgamma LBD expressed in HEK293T cells co-expressing GAL4 DBD at 20 uM by transactivation assay. The following applies: HEK-293T. Format: functional, cell-based. A digest of the protocol: as §1

Assay [6] deals with T1, Oxysterols receptor LXR-alpha (Homo sapiens). Kind of assay: Agonist activity at recombinant LXRalphaLBD expressed in HEK293T cells co-expressing GAL4 DBD at 20 uM by transactivation assay. Format: functional, cell-based. The following applies: HEK-293T. Summed up: as §1
Assay [7] has as its target T4, Retinoic acid receptor RXR-alpha (Homo sapiens) (UniProt P19793).
T4 sequence (whole entry): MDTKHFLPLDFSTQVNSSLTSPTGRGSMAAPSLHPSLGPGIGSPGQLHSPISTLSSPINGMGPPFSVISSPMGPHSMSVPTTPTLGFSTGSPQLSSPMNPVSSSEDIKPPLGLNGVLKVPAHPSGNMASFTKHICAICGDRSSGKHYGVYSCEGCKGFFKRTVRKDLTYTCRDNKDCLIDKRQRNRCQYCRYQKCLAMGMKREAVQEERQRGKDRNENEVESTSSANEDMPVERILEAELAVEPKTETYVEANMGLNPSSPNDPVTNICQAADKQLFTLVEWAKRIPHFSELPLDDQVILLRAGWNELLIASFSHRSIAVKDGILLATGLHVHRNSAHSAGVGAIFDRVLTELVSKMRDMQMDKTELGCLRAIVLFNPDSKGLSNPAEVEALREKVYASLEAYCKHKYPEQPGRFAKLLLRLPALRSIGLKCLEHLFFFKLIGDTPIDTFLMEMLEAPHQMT
As to the kind of experiment: Agonist activity at recombinant RXRalphaLBD expressed in HEK293T cells co-expressing GAL4 DBD at 20 uM by transactivation assay. The following applies: HEK-293T. It is filed as functional, cell-based. Summed up: as §1

On to `COc1cc(/C=C2\C(=O)N(c3cccc([N+](=O)[O-])c3)N=C2c2ccccc2)ccc1O`, for which the Ratio IC50 in assay [1] came to 10. The inhibition entry in assay [2] was “inactive”. Moreover, the Activity result was “Dose-dependent effect” in assay [3] and below 15.2% in assay [5]. For the same compound, the inhibition result in assay [4] is “Dose-dependent effect”. Besides, the outcome in assay [6] and in assay [7] was inactive.
